UBC13 polyUb – human UBC13 polyubiquitination inhibition; P61088; UBC13 polyubiquitin chain formation, TR-FRET; inhibition, % at 20 µM; hit rate 0.47% among 330,000; in the data active means inhibition above about 45%, passing the limit was not always enough
Target sequence (P61088 whole entry, looked up): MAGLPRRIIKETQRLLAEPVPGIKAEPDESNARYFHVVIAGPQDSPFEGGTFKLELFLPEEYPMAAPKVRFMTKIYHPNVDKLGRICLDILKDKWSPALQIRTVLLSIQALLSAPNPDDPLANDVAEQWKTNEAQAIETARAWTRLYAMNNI
MEKK2 mut-MEK5 – signal of MEK5 binding to mutant human MEKK2 PB1 domain | bead flow cytometry, Alexa488-MEK5 binding to MEKK2 mutant | hit rate 0.35% among 290,000 | percent response, % at 10 µM | AID 1530; in the data active means percent response above about 24%, passing the limit was not always enough
MEKK3 PB1 HTS – MEKK3-MEK5 PB1 interaction, increase or decrease | hit rate 1.4% among 290,000 | AID 1529 | binding response (% of control), % at 10 µM | bead-based flow cytometry, Alexa488-MEK5 binding to MEKK3; actives lie on both sides; 0 = blocked by unlabeled MEK5, 100 = vehicle;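 active means binding response more than 3 SD above or below the average of its plate-row segment, actives on both sides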;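 further: Alexa488 bead fluorescence after subtracting the streptavidin-only scavenger bead signal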
UCH37 DUB inh – inhibitors of human deubiquitinating enzyme UCH37. purified proteasome/UCH37, Ub-AMC cleavage fluorescence. AID 588478. Q9Y5K5. hit rate 0.33% among 330,000. inhibition, % (test concentration not listed);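 active means mean inhibition over replicate wells above about 20%, limit read from the data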;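 further: 0% = compound-free wells with enzyme and 100% = wells lacking proteasome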
Target sequence (Q9Y5K5 whole entry, looked up): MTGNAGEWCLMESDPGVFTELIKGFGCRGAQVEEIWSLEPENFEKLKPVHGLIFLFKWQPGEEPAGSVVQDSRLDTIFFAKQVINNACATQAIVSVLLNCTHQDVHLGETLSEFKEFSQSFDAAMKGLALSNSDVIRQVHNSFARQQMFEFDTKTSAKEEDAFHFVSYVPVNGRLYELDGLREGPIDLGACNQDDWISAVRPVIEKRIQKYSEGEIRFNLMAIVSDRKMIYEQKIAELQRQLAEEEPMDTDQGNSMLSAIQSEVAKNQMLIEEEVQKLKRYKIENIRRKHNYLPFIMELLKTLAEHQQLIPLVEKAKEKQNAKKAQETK
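assay system = human UCH37 enzyme supplied as purified proteasome complex | amount = proteasome at 0.15 nM in the dispensed enzyme solution | schedule = 30 min compound-proteasome preincubation then 25 min substrate reaction, room temperature | measured by = fluorescence, ex 355 nm, em 460 nm | benchmarks = no-proteasome wells (full inhibition) and compound-free wells (no inhibition)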
MEKK2wt PB1 HTS – raises or lowers MEK5 binding to wildtype human MEKK2 PB1 domain; bead flow cytometry, Alexa488-MEK5 binding to MEKK2 WT; actives lie on both sides; binding response (% of control), % at 10 µM; hit rate 1.1% among 290,000; AID 1531; Q9Y2U5; in the data active means binding response below about 67% or above about 130%
Apaf1 inhib – inhibitors of human Apaf-1 apoptosome; reconstituted apoptosome caspase-3 activity, DEVD-Rh110 fluorescence; inhibition, % at 20 µM; O14727; hit rate 0.71% among 330,000; active means inhibition of at least 40% at 20 µM;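 further: plate controls were DMSO wells for no effect and DEVD-CHO caspase inhibitor wells for full effect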
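detection = Rh110 fluorescence intensity | test system = biochemical Apaf-1 apoptosome reconstitution | also added = cytochrome c and DEVD-Rh110 substrate | schedule = 30 min plus 50 min, RT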
MEKK2wt confirm – raises or lowers MEK5 binding to wildtype human MEKK2, retest | bead flow cytometry, Alexa488-MEK5 binding to MEKK2 WT; actives lie on both sides | binding response (% of control), % at 10 µM | shares compounds with MEKK3 PB1 HTS | hit rate 2.4% among 5,900; in the data active means binding response below about 16% or above about 210%; inactive means in between
MEKK2mut confirm – signal of MEK5 binding to mutant human MEKK2, retest | shares compounds with MEKK3 PB1 HTS | hit rate 2% among 5,900 | bead flow cytometry, Alexa488-MEK5 binding to MEKK2 mutant | percent response, % at 10 µM | AID 1893; in the data active means percent response mostly above about 71%, no sharp cut-off; inactive means mostly below about 38%;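 further: higher means compound restores mutant binding toward wildtype level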
MEKK3 confirm – MEKK3-MEK5 PB1 inhibition, single concentration confirmation | shares compounds with MEKK3 PB1 HTS | bead flow cytometry, Alexa488-MEK5 binding to MEKK3; active compounds read low | binding response (% of control), % at 10 µM | hit rate 1.8% among 5,900 | AID 1894;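 active means binding response below 72% of control, or above a set upper limit, though filed actives all read lower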;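 further: 100% = DMSO only wells and 0% = binding blocked by excess unlabeled MEK5; lower values mean stronger disruption of MEK5 binding to MEKK3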
Active calls of the source: *; . = no result given; ! = repeats disagree; [ ] = dose if it differs, or a comment. Rows were chosen to be rich in hits. Some 3% of all compounds tested hit in one or more screens of this group.

SMILES	UBC13 polyUb	MEKK2 mut-MEK5	MEKK3 PB1 HTS	UCH37 DUB inh	MEKK2wt PB1 HTS	Apaf1 inhib	MEKK2wt confirm	MEKK2mut confirm	MEKK3 confirm
CC1(C)CC(=O)C2=C(C1)OC(N)=C([N+](=O)[O-])C2c1ccc(F)cc1 (stereo not given)	1	27	137*	8	137	-7	106	3	102
COc1ccc(CCCc2n[nH]c(=S)o2)c(C)c1	8	-7	94	4	87	-6	.	.	.
CC(C)OC(=O)c1cc(NC(=S)Nc2ccc([N+](=O)[O-])cc2)cc(C(=O)OC(C)C)c1	-15	40*	82	1	169*	-2	147	18	104
CCn1nc(C)c(CNC(=O)CCc2nnc(-c3ccc(C(C)=O)s3)o2)c1C	-4	1	107	1	97	-7	.	.	.
O=C(NC1CCC(c2ccccc2)CC1)c1cccnc1 (stereo not given)	2	-3	99	0	97	2	.	.	.
O=C(Nc1cccc(F)c1)C1CCCN(S(=O)(=O)c2ccc(-n3cnnn3)cc2)C1 (stereo not given)	12	4	103	-1	101	5	.	.	.
N#CC(=NNc1ccc(Cl)cc1)C(N)=S	.	.	.	10	.	.	.	.	.
COc1ccc(-c2sc3cc4c(cc3c2C#Cc2cncn2C)OCO4)cc1	20	.	.	-3	.	16	.	.	.
COc1ccc(C)cc1NC(=O)CC(NC(C)=O)c1ccccc1 (stereo not given)	6	1	135*	1	116	7	102	-7	99
CCCCn1c(-c2cccs2)nc2oc3ccccc3c(=O)c2c1=O	-4	19	129*	6	115	8	98	-3	98
O=C(O)c1ccc(Cn2cc(/C=C\[N+](=O)[O-])c3ccccc32)o1	-8	10	107	4	104	-2	.	.	.
Cc1c(Cl)cccc1-n1c(SCC(=O)NCc2cccs2)nnc1-c1ccncc1	12	3	104	1	106	1	.	.	.
COC(=O)CSc1nnc(COc2cccc3ccccc23)o1	5	28*	116	6	117	5	105	4	108
CN1CCc2c(sc3c2C(=O)NC(c2cccc(OC(=O)c4cccs4)c2)N3)C1 (stereo not given)	0	.	.	3	.	22	.	.	.
S=C(Nc1ccccc1)Nc1ccc(OCc2ccc(Cl)cc2Cl)cc1	-18	-8	98	4	97	15	.	.	.
COc1ccc(-c2nn(-c3ccccc3)cc2C(=O)Nc2ccc(C(=O)O)cc2)cc1OC	-8	4	100	0	108	9	.	.	.
Cc1sc(NN=Cc2cccs2)nc1-c1ccccc1	.	.	.	3	.	.	.	.	.
COc1c(Cl)cc(-c2noc(C)c2C(=O)NCc2ccc3c(c2)OCO3)cc1Cl	-1	-3	108	4	98	15	.	.	.
Cc1ccc(CN2C(=O)CCC2C(=O)NC2CCCC2)cc1 (stereo not given)	-1	-2	99	-5	97	0	.	.	.
CCN(CC)CCN(C(=O)CCS(=O)(=O)c1ccccc1)c1nc2cc(C)cc(C)c2s1	9	14	105	4	123	35	.	.	.
CCCCn1c(SCc2nc3ccccc3s2)nc2ccccc2c1=O	-10	13	104	2	124	19	.	.	.
O=C(Nc1cccc(NS(=O)(=O)c2ccc(S(=O)(=O)NC3CC3)cc2)c1)c1ccccn1	-5	5	124*	1	114	6	101	1	108
O=C(NC1CCCC1)C1CCN(C(=O)c2ccc(Cl)cc2)CC1	2	6	103	3	104	1	.	.	.
COc1ccc(-n2cccc2/C=C2/NC(=O)N(c3cccc(Cl)c3)C2=O)cc1	-1	0	130*	-1	105	5	102	5	101
CSc1cccc(NC(=O)c2sc3nc4n(c(=O)c3c2C)CCC4)c1	-1	-9	99	3	100	8	.	.	.
SMILES	UBC13 polyUb	MEKK2 mut-MEK5	MEKK3 PB1 HTS	UCH37 DUB inh	MEKK2wt PB1 HTS	Apaf1 inhib	MEKK2wt confirm	MEKK2mut confirm	MEKK3 confirm
O=C(NCc1nc2ccccc2[nH]1)C1=C[C@H](C2CCCCC2)C[C@H](OCCCCO)O1	4	2	103	5	103	20	.	.	.
O=C(CCOc1ccccc1)Nc1ccnn1C1CCN(Cc2ccc(O)cc2)CC1	6	22	109	2	148*	7	135	17	105
COC(=O)/C=C1\C(=O)N(c2nc3ccccc3s2)C(=S)N1c1ccc(F)cc1	-9	-41	1.0*[inhibitor]	0	0.0*[inhibitor]	30	99	0	99
O=C(CSc1nc2ncccc2[nH]1)Nc1ccc2c(c1)OCO2	0	-5	98	0	99	-13	.	.	.
CCC(C)NCCOc1cccc(Br)c1 (stereo not given)	-3	-1	157*	3	100	2	103	2	101
CCOC(=O)c1cc(C#N)c(SCC(=O)c2cc(C#N)c(SC)nc2C)[nH]c1=O	-1	-14	74*[inhibitor]	-14	80	16	102	-4	101
CCOC(=O)CCC(NC(=O)CCCCC(=O)NC(CCC(=O)OCC)C(=O)OCC)C(=O)OCC (stereo not given)	-10	1	130*	3	107	3	106	0	103
O=C(NCc1nc(-c2ccccc2)no1)c1cccs1	2	-39	0.0*[inhibitor]	4	-4.0*[inhibitor]	-3	95	0	99
O=C(COC(=O)/C=C/c1ccc(Cl)cc1)NCCc1ccccc1	-3	-3	92	1	92	-4	.	.	.
COc1nc2c(c(-c3cc(Br)cs3)c1C#N)Cc1ccccc1-2	19	25	133*	-196	127	11	98	-4	102

Source: PubChem BioAssay (several laboratories)
